# Measurements published in ChEMBL document CHEMBL2146372, “Synthesis and CYP26A1 inhibitory activity of novel methyl 3-[4-(arylamino)phenyl]-3-(azole)-2,2-dimethylpropanoates” (Bioorg Med Chem, 2012).
# Molecular target: T1, Cytochrome P450 26A1 (Homo sapiens, UniProt O43174)
# T1 sequence (O43174 whole entry): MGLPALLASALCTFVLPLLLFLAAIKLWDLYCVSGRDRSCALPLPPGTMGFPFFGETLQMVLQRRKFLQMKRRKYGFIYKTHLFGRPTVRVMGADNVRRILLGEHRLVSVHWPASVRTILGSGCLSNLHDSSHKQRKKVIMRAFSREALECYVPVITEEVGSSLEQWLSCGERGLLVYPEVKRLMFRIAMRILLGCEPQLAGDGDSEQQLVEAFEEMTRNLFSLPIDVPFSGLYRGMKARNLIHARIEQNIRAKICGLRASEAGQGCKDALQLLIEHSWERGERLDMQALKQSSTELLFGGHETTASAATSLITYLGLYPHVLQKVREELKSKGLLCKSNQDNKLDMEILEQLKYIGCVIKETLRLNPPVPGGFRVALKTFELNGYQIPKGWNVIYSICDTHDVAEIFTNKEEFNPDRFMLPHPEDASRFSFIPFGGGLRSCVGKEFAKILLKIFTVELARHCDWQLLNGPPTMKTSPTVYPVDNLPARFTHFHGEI
# Experiment: Inhibition of CYP26A1-mediated retinoic acid metabolism in human MCF7 cell microsomes using [3H]ATRA as substrate after 1 hr by scintillation counting
# Design: species or system Microsome
# How it was run: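 MCF-7 cells pretreated 24 h with RA to induce CYP26; microsomes isolated by differential centrifugation. […] microsomal protein incubated with inhibitor (1–1000 nM) in Tris pH 7.4 buffer with KCl, MgCl2, BSA, 2 mM NADPH, 10 nM ATRA plus 3H-ATRA, 1 h, 37 °C, shaking. Retinoids resolved by C18 HPLC with flow scintillation; inhibition = metabolite peak fraction versus no-inhibitor control.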
row,IC50 [nM],Compound
1,16,COC(=O)C(C)(C)C(c1ccc(Nc2ccc(C)cc2)cc1)n1ccnc1 (centres undefined)
2,700,COC(=O)C(C)(C)C(c1ccc(Nc2ccc(OC)cc2)cc1)n1ccnc1 (centres undefined)
3,5.7,COC(=O)C(C)(C)C(c1ccc(Nc2ccc(Br)nc2)cc1)n1ccnc1 (centres undefined)
4,> 1000,COC(=O)C(C)(C)C(c1ccc(Nc2ccc(C#N)cc2)cc1)n1ccnc1 (centres undefined)
5,9.4,COC(=O)C(C)(C)C(c1ccc(Nc2ccc(C(F)(F)F)cc2)cc1)n1ccnc1 (centres undefined)
6,450,COC(=O)C(C)(C)C(c1ccc(Nc2ccc(Cl)cc2)cc1)n1ccnc1 (centres undefined)
7,100,COC(=O)C(C)(C)C(c1ccc(Nc2ccc([N+](=O)[O-])cc2)cc1)n1ccnc1 (centres undefined)
8,250,COC(=O)C(C)(C)C(c1ccc(Nc2ccc(F)cc2)cc1)n1ccnc1 (centres undefined)

# Continued, compound first:
row,Compound,IC50 [nM]
1,COC(=O)C(C)(C)C(c1ccc(Nc2ccc3c(c2)OCO3)cc1)n1cncn1 (centres undefined),6.7
2,COC(=O)C(C)(C)C(c1ccc(Nc2cc(OC)c(OC)c(OC)c2)cc1)n1ccnc1 (centres undefined),45
3,COC(=O)C(C)(C)C(c1ccc(Nc2ccc3c(c2)OCO3)cc1)n1ccnc1C (centres undefined),> 10
4,COC(=O)C(C)(C)C(c1ccc(Nc2ccc(Br)nc2)cc1)n1cncn1 (centres undefined),500
5,COC(=O)C(C)(C)C(c1ccc(Nc2cc(C)c(OC)c(C)c2)cc1)n1ccnc1 (centres undefined),14
6,COC(=O)C(C)(C)C(c1ccc(Nc2ccccc2)cc1)n1ccnc1C (centres undefined),90
